According to ChEMBL document CHEMBL1147071, “Bisphosphonates as inhibitors of Trypanosoma cruzi hexokinase: kinetic and metabolic studies” (J Biol Chem, 2007):
Converted amounts (≈) assume the structure as drawn. The source made the active and inactive calls. No cut-off for these calls is given here.

Assays:
Hexokinase [1] = target: T1, Hexokinase (Trypanosoma cruzi, UniProt Q8ST54); test: Inhibition of glycosomal Trypanosoma cruzi hexokinase in presence of D-glucose, 1 mM ATP and 3 mM MgCl2 by competitive inhibition assay
T1 sequence (Q8ST54 whole entry): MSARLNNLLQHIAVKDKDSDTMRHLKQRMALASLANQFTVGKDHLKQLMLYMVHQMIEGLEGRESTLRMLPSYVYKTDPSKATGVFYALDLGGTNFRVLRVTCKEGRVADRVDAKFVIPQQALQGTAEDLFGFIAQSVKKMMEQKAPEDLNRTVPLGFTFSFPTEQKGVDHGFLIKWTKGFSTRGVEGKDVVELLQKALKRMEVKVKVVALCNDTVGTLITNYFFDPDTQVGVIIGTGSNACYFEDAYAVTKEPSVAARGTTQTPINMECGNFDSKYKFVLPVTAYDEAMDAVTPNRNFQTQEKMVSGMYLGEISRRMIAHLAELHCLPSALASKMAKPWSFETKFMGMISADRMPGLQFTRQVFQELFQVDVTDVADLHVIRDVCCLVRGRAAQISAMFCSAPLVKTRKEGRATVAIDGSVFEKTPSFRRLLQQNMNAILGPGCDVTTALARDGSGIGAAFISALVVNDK
Summary of the method: (§1)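 Purified intact glycosomes from exponential-phase epimastigotes (latency typically >95%) were permeabilized with digitonin 25 µg mg-1 protein for 1 min, pelleted and resuspended in buffer A (sucrose 225 mM, KCl 20 mM, KH2PO4 10 mM, EDTA 5 mM, Tris-HCl 20 mM, MgCl2 1 mM, pH 7.2). Hexokinase was assayed by coupled NADP+ reduction at 340 nm. Against ATP: 2 mM D-glucose, 3 mM MgCl2. Against glucose: 1 mM ATP, 3 mM MgCl2. Kii and Kis were fitted.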

Trypanosoma cruzi [2] = test: Effect on endogenous 24-ethyl-5,7,22-cholesta-trien-3beta-ol level in Trypanosoma cruzi epimastigotes at 50 uM; assay type: functional
Summary of the method: (§2)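 EP stock epimastigotes grown 120 h in LIT medium with 10% newborn calf serum at 28 °C, with or without compound at the stated concentration. Total lipids were extracted, and free sterols were separated from polar lipids by silicic acid column chromatography. Sterols were quantified by capillary gas-liquid chromatography and mass spectrometry and reported as mass percent of free sterols.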

Hexokinase [3] = target: T1, Hexokinase; test: Inhibition of glycosomal Trypanosoma cruzi hexokinase in presence of D-glucose, 1 mM ATP and 3 mM MgCl2; summary of the method: as §1
Hexokinase [4] = target: T1, Hexokinase; test: Inhibition of Trypanosoma cruzi hexokinase in presence of D-glucose, 1 mM ATP and 3 mM MgCl2
Summary of the method: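 Hexokinase purified to homogeneity from exponential-phase T. cruzi epimastigotes. Activity was coupled to glucose-6-phosphate dehydrogenase and read as NADP+ reduction at 340 nm, with initial velocity taken from the slope, linear for at least 5 min. D-glucose was varied at fixed inhibitor levels with 1 mM ATP and 3 mM MgCl2. Kii and Kis came from fitting to a mixed-inhibition equation (intercept/slope secondary plots).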

Trypanosoma cruzi [5] = test: Effect on exogenous cholesterol level in Trypanosoma cruzi epimastigotes at 100 uM; assay type: functional; summary of the method: as §2
Trypanosoma cruzi [6] = test: Effect on endogenous 24-ethyl-5,7-cholesta-dien-3beta-ol level in Trypanosoma cruzi epimastigotes at 50 uM; assay type: functional; summary of the method: as §2
Trypanosoma cruzi [7] = test: Effect on exogenous cholesterol level in Trypanosoma cruzi epimastigotes at 50 uM; assay type: functional; summary of the method: as §2
Trypanosoma cruzi [8] = test: Growth inhibition of Trypanosoma cruzi epimastigotes; assay type: functional, organism-based
Summary of the method: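 EP epimastigotes grown in LIT medium with 10% newborn calf serum at 28 °C, 120 rpm. Compound added from 100-fold stocks at 1-2 × 10^7 cells ml-1. Densities counted by particle counter and hemocytometer. Percent growth factor based on 96 h growth relative to untreated cells; IC50 from non-linear fit; MIC also reported. Triplicates.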

Trypanosoma cruzi [9] = test: Effect on endogenous 24-ethyl-5,7-cholesta-dien-3beta-ol level in Trypanosoma cruzi epimastigotes at 100 uM; assay type: functional; summary of the method: as §2
Hexokinase [10] = target: T1, Hexokinase; test: Inhibition of Trypanosoma cruzi hexokinase in presence of ATP, 2 mM D-glucose and 3 mM MgCl2 by mixed inhibition assay
Hexokinase [11] = target: T1, Hexokinase; test: Inhibition of Trypanosoma cruzi hexokinase in presence of ATP, 2 mM D-glucose and 3 mM MgCl2
Summary of the method: (§3)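 Homogeneous hexokinase purified from exponential-phase epimastigotes. Activity measured spectrophotometrically by coupling to glucose-6-phosphate dehydrogenase and following NADP+ reduction at 340 nm; rates taken from the initial linear slope. Against ATP: 2 mM D-glucose, 3 mM MgCl2. Against D-glucose: 1 mM ATP, 3 mM MgCl2. Substrate and inhibitor were varied, and Kii and Kis were obtained from fitting plus secondary plots.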

Trypanosoma cruzi [12] = test: Effect on glucose consumption in digitonin permeablized Trypanosoma cruzi; assay type: functional, organism-based
Summary of the method: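 Resuspended with PEP 6 mM, ADP 6 mM, NaHCO3 7 mM and L-malate 1 mM. Preincubated 60 min at 28 °C with varying compound concentrations before 3 mM D-glucose was added. Medium glucose was assayed enzymatically every 15 min; IC50 determined.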

Hexokinase [13] = target: T1, Hexokinase; test: Inhibition of glycosomal Trypanosoma cruzi hexokinase in presence of ATP, 2 mM D-glucose and 3 mM MgCl2 by competitive inhibition assay; summary of the method: as §1
Hexokinase [14] = target: T1, Hexokinase; test: Inhibition of Trypanosoma cruzi hexokinase in presence of D-glucose, 1 mM ATP and 3 mM MgCl2 by competitive inhibition assay; summary of the method: as §3
Hexokinase [15] = target: T1, Hexokinase; test: Inhibition of glycosomal Trypanosoma cruzi hexokinase in presence of ATP, 2 mM D-glucose and 3 mM MgCl2; summary of the method: as §1
Trypanosoma cruzi [16] = test: Effect on endogenous Ergosta-5,7-dien-3beta-ol level in Trypanosoma cruzi epimastigotes at 20 uM; assay type: functional; summary of the method: as §2
Trypanosoma cruzi [17] = test: Effect on endogenous Ergosta-5,7-24(24')-trien-3beta-ol level in Trypanosoma cruzi epimastigotes at 20 uM; assay type: functional; summary of the method: as §2
Trypanosoma cruzi [18] = test: Reduction in proliferation of Trypanosoma cruzi epimastigotes at 15 uM; assay type: functional, organism-based
Summary of the method: (§4)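 Epimastigotes cultured in LIT medium at 28 °C with agitation, with or without 15 µM compound. Cell proliferation, medium glucose and ammonium (enzymatic assays) and medium pH were followed over time. Triplicates.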

Trypanosoma cruzi [19] = test: Inhibition of glucose consumption in Trypanosoma cruzi epimastigotes after 96 hrs; assay type: functional, organism-based; summary of the method: as §4
Trypanosoma cruzi [20] = test: Effect on exogenous cholesterol level in Trypanosoma cruzi epimastigotes at 20 uM; assay type: functional; summary of the method: as §2
Trypanosoma cruzi [21] = test: Effect on endogenous 24-ethyl-5,7,22-cholesta-trien-3beta-ol level in Trypanosoma cruzi epimastigotes at 20 uM; assay type: functional; summary of the method: as §2
Trypanosoma cruzi [22] = test: Effect on endogenous 24-ethyl-5,7-cholesta-dien-3beta-ol level in Trypanosoma cruzi epimastigotes at 20 uM; assay type: functional; summary of the method: as §2
Trypanosoma cruzi [23] = test: Effect on endogenous 24-methyl-5,7,22-cholesta-trien-3beta-ol level in Trypanosoma cruzi epimastigotes at 20 uM; assay type: functional; summary of the method: as §2
Trypanosoma cruzi [24] = test: Inhibition of glucose consumption in Trypanosoma cruzi epimastigotes after 120 hrs; assay type: functional, organism-based; summary of the method: as §4
Trypanosoma cruzi [25] = test: Effect on endogenous Ergosta-7-24(24')-dien-3beta-ol level in Trypanosoma cruzi epimastigotes at 20 uM; assay type: functional; summary of the method: as §2

SMILES	Ki (Hexokinase [1])	Ki (Hexokinase [3])	IC50 (Trypanosoma cruzi [8])	MIC (Trypanosoma cruzi [8])	Ki (Hexokinase [10])	Ki (Hexokinase [11])	IC50 (Trypanosoma cruzi [12])	Ki (Hexokinase [13])	Ki (Hexokinase [14])	Ki (Hexokinase [15])	Activity (Trypanosoma cruzi [16])	Activity (Trypanosoma cruzi [17])	Activity (Trypanosoma cruzi [18])	Activity (Trypanosoma cruzi [20])	Activity (Trypanosoma cruzi [21])	Activity (Trypanosoma cruzi [22])	Activity (Trypanosoma cruzi [23])	other results
O=P(O)(O)C(O)(Cc1ccncc1)P(=O)(O)O	3400 nM	43900 nM	40600 nM	200 µM (≈ 56.6 µg/mL)	2800 nM	4300 nM	10300 nM	11400 nM	3300 nM	10500 nM	–	–	–	–	–	–	–	Activity (Trypanosoma cruzi [2]): 14.6%; Ki (Hexokinase [4]): 6000 nM; Activity (Trypanosoma cruzi [5]): 93.3%; Activity (Trypanosoma cruzi [6]): 14.5%; Activity (Trypanosoma cruzi [7]): 70.9%; Activity (Trypanosoma cruzi [9]): 6.7%
CCn1c2ccccc2c2cc(NC(P(=O)(O)O)P(=O)(O)O)ccc21	2400 nM	4300 nM	6400 nM	20 µM (≈ 7.69 µg/mL)	1700 nM	2800 nM	620 nM	1200 nM	500 nM	1700 nM	26.3%	3.8%	Active	18.8%	19.3%	8.4%	23.4%	Activity (Trypanosoma cruzi [19]): Active
O=P(O)(O)C(Nc1cccc(Br)c1)P(=O)(O)O	2900 nM	10600 nM	7000 nM	20 µM (≈ 6.92 µg/mL)	600 nM	1200 nM	1200 nM	2600 nM	400 nM	–	18%	6%	Active	21.3%	18.3%	3.4%	31%	Activity (Trypanosoma cruzi [24]): Active; Activity (Trypanosoma cruzi [25]): 2%
